The source made the active and inactive calls. No cut-off for these calls is given here.
Assays:
[1] = species: Mus musculus; assay: Induction of AMPKalpha phosphorylation in mouse 3T3L1 cells assessed as increase in ACC phosphorylation at 10 uM after 3 days by Western blotting method relative to control; format: cell-based
In short: (§1)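 3T3-L1 lysates were made in NP-40/deoxycholate/SDS buffer with protease and phosphatase inhibitors, then transferred to membranes. Membranes were blocked 2 h in 5% skim milk/TBST and probed with antibodies to phospho-Thr172 and total AMPKα, phospho-Ser79 and total ACC, SIRT1, PPARγ, SREBP-1c and FABP4. Detection was by ECL, with densitometry normalized to α-tubulin. Mean ± SD of 3 independent experiments.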

[2] = system: 3T3-L1; assay: Effect on AMPKalpha mRNA expression in mouse 3T3L1 cells at 10 uM after 3 days by qRT-PCR method; format: functional, cell-based
In short: (§2)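 Compounds were added to 3T3-L1 cells during cocktail-induced differentiation. Total RNA was extracted with RNAiso plus, and 1 µg was reverse-transcribed before real-time qPCR. Mouse primers were used for AMPK, ACC, SREBP-1c and FABP4. Mean ± SD of 3 independent experiments versus vehicle.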

[3] = system: 3T3-L1; assay: Upregulation of SIRT1 protein expression in mouse 3T3L1 cells at 10 uM after 3 days by Western blotting method; format: functional, cell-based; in short: as §1
[4] = system: 3T3-L1; assay: Downregulation of PPARgamma mRNA expression in mouse 3T3L1 cells at 10 uM after 3 days by RT-qPCR method; format: functional, cell-based
[5] = system: 3T3-L1; assay: Inhibition of triglyceride accumulation in mouse 3T3L1 cells after 3 days; format: functional, cell-based; settings: in the assay text read “after 6 days” for “after 3 days”
In short: (§3)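 3T3-L1 preadipocytes differentiated from 2 days post-confluence: 3 days in DMEM/10% FBS with insulin, dexamethasone, 0.5 mM IBMX and biotin, then 3 days with insulin only. Compounds in DMSO (0.1% DMSO vehicle) given on days 0 and 3. Berberine as positive control. Cells washed in ice-cold PBS and lysed; triglyceride measured with a commercial kit. Reported as TG relative to […] cells, mean ± SD of three independent experiments.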

[6] = system: 3T3-L1; assay: Effect on ACC mRNA expression in mouse 3T3L1 cells at 10 uM after 3 days by qRT-PCR method; format: functional, cell-based; in short: as §2
[7] = species: Mus musculus; assay: Induction of AMPKalpha phosphorylation in mouse 3T3L1 cells at 10 uM after 3 days by Western blotting method relative to control; format: cell-based; in short: as §1
[8] = system: 3T3-L1; assay: Downregulation of PPARgamma protein expression in mouse 3T3L1 cells at 10 uM after 3 days by Western blotting method; format: functional, cell-based; in short: as §1
[9] = system: 3T3-L1; assay: Upregulation of SIRT1 mRNA expression in mouse 3T3L1 cells at 10 uM after 3 days by qRT-PCR method; format: functional, cell-based
[10] = system: 3T3-L1; assay: Downregulation of FABP4 mRNA expression in mouse 3T3L1 cells at 10 uM after 3 days by RT-qPCR method; format: functional, cell-based; in short: as §2
[11] = system: 3T3-L1; assay: Inhibition of triglyceride accumulation in mouse 3T3L1 cells at 1 to 10 uM after 6 days by ORO staining-based microscopic method; format: functional, cell-based
In short: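 Differentiating 3T3-L1 cells received compounds in DMSO with the differentiation cocktail over 6 days, with 0.1% DMSO vehicle and berberine control. On day 6, cells fixed 1 h in 10% formaldehyde/PBS at room temperature and stained 30 min with fresh Oil Red O. After water washes, they were imaged at 10× magnification under constant light settings. Undifferentiated cells served as reference.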

[12] = system: 3T3-L1; assay: Downregulation of SREBP-1c protein expression in mouse 3T3L1 cells at 10 uM after 3 days by Western blotting method; format: functional, cell-based; in short: as §1
[13] = system: 3T3-L1; assay: Downregulation of FABP4 protein expression in mouse 3T3L1 cells at 10 uM after 3 days by Western blotting method; format: functional, cell-based; in short: as §1
[14] = Cytotoxicity against HEK293T cells after 24 hrs by MTT assay; format: cell-based, HEK-293T; settings: human
In short: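 HEK293T seeded 5000/well, grown overnight, then exposed to a range of compound concentrations for 24 h with 0.5% DMSO vehicle. MTT (0.05 mg/well) added for 4 h, formazan dissolved in DMSO, absorbance read at 492 nm after 20 min shaking. Percentage computed as (A experiment − A blank)/(A control − A blank).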

[15] = system: 3T3-L1; assay: Downregulation of SREBP-1c mRNA expression in mouse 3T3L1 cells at 10 uM after 3 days by RT-qPCR method; format: functional, cell-based; in short: as §2
[16] = system: 3T3-L1; assay: Inhibition of triglyceride accumulation in mouse 3T3L1 cells at 10 uM after 3 days relative to control; format: functional; settings: 3T3-L1, 72 h; in short: as §3

Cc1ccc(/C=C/c2cc(O)cc(=O)[nH]2)o1
fold change (FC) [1]: 4.12
Activity [2]: inactive
Activity [3]: Active
Activity [4]: Active
inhibition [5]: Dose-dependent effect
Activity [6]: inactive
fold change (FC) [7]: 3.1
Activity [8]: Active
Activity [9]: Active
Activity [10]: Active
inhibition [11]: Active
Activity [12]: Active
Activity [13]: Active
CC50 at 24 h [14]: > 1000 µM
Activity [15]: Active

Oc1ccc(/C=C/c2cc(O)cc(O)c2)cc1 [RESVERATROL]
inhibition [11]: Active
CC50 at 24 h [14]: 22.8 µM

COc1ccc2cc3[n+](cc2c1OC)CCc1cc2c(cc1-3)OCO2
inhibition [11]: Active

O=c1cc(O)cc(/C=C/C2CCCCC2)[nH]1
fold change (FC) [1]: 2.98
Activity [2]: inactive
Activity [3]: Active
Activity [4]: Active
inhibition [5]: Dose-dependent effect
Activity [6]: inactive
fold change (FC) [7]: 3.45
Activity [9]: Active
Activity [10]: Active
inhibition [11]: Active
inhibition at 10 µM [16]: 78.4%
CC50 at 24 h [14]: 13.8 µM
Activity [15]: Active

O=c1cc(O)cc(/C=C/c2ccccc2Cl)[nH]1
inhibition [5]: Dose-dependent effect

O=c1cc(O)cc(/C=C/c2ccccc2)[nH]1
inhibition [5]: Dose-dependent effect

O=c1cc(O)cc(/C=C/c2cccs2)[nH]1
inhibition [5]: Dose-dependent effect

O=c1cc(O)cc(/C=C/c2ccco2)[nH]1
inhibition [5]: Dose-dependent effect

Reference: ChEMBL document CHEMBL4251571, “Design, syntheses and lipid accumulation inhibitory activities of novel resveratrol mimics” (Eur J Med Chem, 2018)
